In ChEMBL document CHEMBL1123879, “Synthesis and antiarrhythmic activity of novel 3-alkyl-1-[omega-[4-[(alkylsulfonyl)amino]phenyl]-omega- hydroxyalkyl]-1H-imidazolium salts and related compounds” (J Med Chem, 1987):

Columns and labels:
Canis familiaris [1] = organism: Canis familiaris; assay: (§1) Concentration that causes 20% increase in ADP95 (action potential duration at 95% repolarization) was determined on isolated canine cardiac Purkinje fibers; assay type: functional, Canis lupus familiaris, Purkinje fiber
Outline: (§2)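 Canine cardiac Purkinje fibres in gassed physiological saline (95% O2–5% CO2, pH 7.35–7.40) at 36 ± 0.5 °C. Paced at 1.0 Hz with 2 ms pulses at twice diastolic threshold. Intracellular microelectrode recording after up to 1 h of stabilisation; 30 min exposure per concentration; one compound per fibre, with vehicle controls. Readout is concentration giving a 20% change in APD95, or maximal APD95 change; log mean with 90% CI when n > 2.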

Canis familiaris [2] = organism: Canis familiaris; assay: Maximum observed change in FRP from control was determined in isolated canine ventricular muscle fibers at a concentration of 100 uM; assay type: functional, Canis lupus familiaris, Muscle tissue
Outline: (§3)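 Canine right ventricular papillary muscle strips superfused with O2/CO2-gassed saline at 36 ± 0.5 °C. Bipolar electrogram recording. Stimulated at 4× diastolic threshold (2 ms pulses), equilibrated 60 min. FRP measured at 1000 ms cycle length by S2 after every tenth S1 at shortening intervals. Cumulative concentrations; one compound per strip, with vehicle controls. Readout is concentration giving a 20% FRP change, or maximal change; log mean with 90% CI when n > 2.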

Canis familiaris [3] = organism: Canis familiaris; assay: (§4) Concentration that causes 20% increase in functional refractory period (FRP) was determined on isolated canine ventricular muscle fibers; conditions: Canis lupus familiaris; Muscle tissue; outline: as §3
Canis familiaris [4] = organism: Canis familiaris; assay: Maximum observed change in ADP95 from control value was determined in isolated canine cardiac uM; assay type: functional, Canis lupus familiaris; outline: as §2
Canis familiaris [5] = assay: In vivo intraduodenal activity in mongrel dogs was assessed by % change in blood pressure (10 mg/kg administered intradermally); assay type: functional, Canis lupus familiaris, Artery; conditions: in the assay text read “intraduodenally” for “intradermally”
Outline: (§5)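 Healthy dogs (8–20 kg) of either sex, pentobarbital 30 mg/kg iv, ventilated, temperature held at 36 ± 0.5 °C. Compound given intraduodenally as suspension in 0.5% tragacanth. HR, BP and FRP measured at 45 min postdose; second dose if FRP/conduction change below 12%. Active dose means FRP change ≥ 12%; HR and BP given as % change, mean ± SEM.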

Canis familiaris [6] = assay: In vivo antiarrhythmic efficacy in a programmed electrical stimulation (PES) model of mongrel dogs expressed as minimum effect dose (iv) at iv dose range of 0.3-10 mg/kg.; assay type: functional, Canis lupus familiaris, Heart
Outline: (§6)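 Mongrel dogs (8–17 kg) with two-stage LAD occlusion 24 h earlier, anesthetized with thiopental 15 mg/kg and ventilated; open chest. PES induces SVT/VF; two control arrhythmias 30 min apart. Compound given as 10-min iv infusion, PES repeated 20 min later, dose escalated while still inducible; noninducibility counts as effective. HR and BP reported as % change at effective dose, mean ± SEM.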

Canis familiaris [7] = assay: In vivo intraduodenal activity in mongrel dogs was assessed by % change in heart rate (10 mg/kg administered intradermally); assay type: functional, Canis lupus familiaris; conditions: in the assay text read “intraduodenally” for “intradermally”; outline: as §5
Canis familiaris [8] = assay: In vivo antiarrhythmic efficacy in a programmed electrical stimulation (PES) model of mongrel dogs expressed as percent change in heart rate at iv dose range of 0.3-10 mg/kg.; assay type: functional, Canis lupus familiaris; outline: as §6
Canis familiaris [9] = assay: In vivo antiarrhythmic efficacy in a programmed electrical stimulation (PES) model of mongrel dogs expressed as percent change in blood pressure at iv dose range of 0.3-10 mg/kg.; assay type: functional, Canis lupus familiaris; outline: as §6
Canis familiaris [10] = assay: In vivo antiarrhythmic efficacy in a programmed electrical stimulation (PES) model of mongrel dogs reported as number of animals effective at dose range of 0.3-10 mg/kg.; assay type: functional, Canis lupus familiaris, Heart; outline: as §6
Canis familiaris [11] = organism: Canis familiaris; assay: as §4; design: species or system Canis lupus familiaris, Muscle tissue; outline: as §3
[12] = molecular target: Adrenergic receptor beta (Canis familiaris); assay: Concentration effective against displacing [3H]dihydroalprenolol from beta adrenergic receptor from canine ventricular tissue
Canis familiaris [13] = organism: Canis familiaris; assay: as §1; assay type: functional; conditions: Canis lupus familiaris; Purkinje fiber; outline: as §2
Canis familiaris [14] = organism: Canis familiaris; assay: Concentration that causes 20% increase in functional refractory period (FRP) was determined on isolated canine ventricular muscle fibers;range is 3.7-162; design: species or system Canis lupus familiaris, Muscle tissue; outline: as §3
Canis familiaris [15] = organism: Canis familiaris; assay: Concentration that causes 20% increase in ADP95 (action potential duration at 95% repolarization) was determined on isolated canine cardiac Purkinje fibers;range is 11.2-18.6; assay type: functional, Canis lupus familiaris, Purkinje fiber; outline: as §2
Canis familiaris [16] = assay: In vivo antiarrhythmic efficacy in a programmed electrical stimulation (PES) model of mongrel dogs expressed as minimum effect dose (iv) at iv dose range of 0.1-30 mg/kg.; assay type: functional, Canis lupus familiaris, Heart; outline: as §6
Canis familiaris [17] = assay: In vivo antiarrhythmic efficacy in a PES model of mongrel dog expressed as percent change in blood pressure at iv dose range of 0.1-30 mg/kg.; assay type: functional, Canis lupus familiaris; outline: as §6
Canis familiaris [18] = assay: In vivo intraduodenal activity in mongrel dogs was assessed by percent change in heart rate at active dose of 10 mg/kg, administered intradermally; assay type: functional, Canis lupus familiaris; conditions: in the assay text read “intraduodenally” for “intradermally”; outline: as §5
Canis familiaris [19] = assay: In vivo antiarrhythmic efficacy in a programmed electrical stimulation (PES) model of mongrel dogs reported as number of animals effective at dose range of 0.1-30 mg/kg.; assay type: functional, Canis lupus familiaris, Heart; outline: as §6
Canis familiaris [20] = assay: In vivo antiarrhythmic efficacy in a PES model of mongrel dog expressed as percent change in heart rate at iv dose range of 0.1-30 mg/kg.; assay type: functional, Canis lupus familiaris; outline: as §6
Canis familiaris [21] = assay: In vivo intraduodenal activity in mongrel dogs was assessed by percent change in blood pressure at active dose of 10 mg/kg, administered intradermally; assay type: functional, Canis lupus familiaris, Artery; conditions: in the assay text read “intraduodenally” for “intradermally”; outline: as §5
Canis familiaris [22] = assay: In vivo intraduodenal activity in mongrel dogs was assessed by percent change in heart rate at active dose of 30 mg/kg, administered intradermally; assay type: functional, Canis lupus familiaris; conditions: in the assay text read “intraduodenally” for “intradermally”; outline: as §5
Canis familiaris [23] = assay: In vivo intraduodenal activity in mongrel dogs was assessed by percent change in blood pressure at active dose of 30 mg/kg, administered intradermally; assay type: functional, Canis lupus familiaris, Artery; conditions: in the assay text read “intraduodenally” for “intradermally”; outline: as §5
Canis familiaris [24] = assay: In vivo antiarrhythmic efficacy in a programmed electrical stimulation (PES) model of mongrel dogs reported as number of animals effective at dose range of 0.1-10 mg/kg.; assay type: functional, Canis lupus familiaris, Heart; outline: as §6
Canis familiaris [25] = assay: In vivo antiarrhythmic efficacy in a programmed electrical stimulation (PES) model of mongrel dogs expressed as minimum effect dose (iv) at iv dose range of 0.1-10 mg/kg.; assay type: functional, Canis lupus familiaris, Heart; outline: as §6
Canis familiaris [26] = assay: In vivo antiarrhythmic efficacy in PES model of mongrel dogs expressed as percent change in blood pressure at iv dose range of 0.1-10 mg/kg.; assay type: functional, Canis lupus familiaris; conditions: in the assay text read “1.0-10 mg/kg” for “0.1-10 mg/kg”; outline: as §6
[27] = Canis lupus familiaris, Muscle tissue

Structure (SMILES)	Activity (Canis familiaris [1])	Max delta FRP (Canis familiaris [2])	Max delta APD95 (Canis familiaris [4])	Activity (Canis familiaris [11])	further results
C[n+]1ccn(CCCc2ccc(NS(C)(=O)=O)cc2)c1.O=P([O-])(O)O	7.2 µM	13%	47%		Activity (Canis familiaris [3]): Not recorded
C[n+]1ccn(CC(=O)c2ccccc2)c1.[Br-]	69 µM				Max delta FRP (Canis familiaris [2]; [27]): Minimal effects; Activity (Canis familiaris [3]): Not recorded
C[n+]1ccn(CC(O)c2ccc(NS(C)(=O)=O)cc2)c1.[Cl-] (centres undefined)	1.6 µM	31%	50%	5.9 µM	Blood pressure (Canis familiaris [5]): 5%; Min effective dose (Canis familiaris [6]): 6.5; Heart rate (Canis familiaris [7]): -10%; Heart rate (Canis familiaris [8]): -23%; Blood pressure (Canis familiaris [9]): 0%; No. effective (Canis familiaris [10]): 2; IC50 [12]: 2350 µM
CCS(=O)(=O)Nc1ccc(C(=O)Cn2cc[n+](C)c2)cc1.[Cl-]	29 µM	26%	33%	40 µM	
C[n+]1ccn(CC(O)c2ccc(NS(=O)(=O)C(F)(F)F)cc2)c1 (centres undefined)					Max delta FRP (Canis familiaris [2]; [27]): Minimal effects; Activity (Canis familiaris [3]): Not recorded; Max delta APD95 (Canis familiaris [4]; Canis lupus familiaris): Minimal effects; Activity (Canis familiaris [13]): Not recorded
Cc1c(C)[n+](C)c(C)n1CC(O)c1ccc(NS(C)(=O)=O)cc1.[Cl-] (centres undefined)		29%	13%	2.5 µM	Blood pressure (Canis familiaris [5]): 19%; Heart rate (Canis familiaris [7]): -12%; Activity (Canis familiaris [13]): Not recorded
CC(C)NCC(O)c1ccc(NS(C)(=O)=O)cc1.Cl (centres undefined) [SOTALOL HYDROCHLORIDE]		23%	48%		Activity (Canis familiaris [14]): 24.7 µM; Activity (Canis familiaris [15]): 14.4 µM; Mean effective dose (Canis familiaris [16]): 1.4; Change (Canis familiaris [17]): -23%; Change (Canis familiaris [18]): -11%; No. of animals (Canis familiaris [19]): 3; Change (Canis familiaris [20]): -23%; Change (Canis familiaris [21]): 8%
CCCCCCC[n+]1ccn(CC(O)c2ccc(NS(C)(=O)=O)cc2)c1.O=P([O-])(O)O (centres undefined)	2.8 µM	24%	50%	9 µM	Blood pressure (Canis familiaris [5]): 6%; Heart rate (Canis familiaris [7]): -10%
C[n+]1ccn(C[C@@H](O)c2ccc(NS(C)(=O)=O)cc2)c1.[Cl-]	0.7 µM	31%	74%	7.5 µM	
C[n+]1ccn(CCc2ccc(NS(C)(=O)=O)cc2)c1.[I-]	2.6 µM	24%	45%	10 µM	Heart rate (Canis familiaris [22]): -13%; Blood pressure (Canis familiaris [23]): 3%; No. effective (Canis familiaris [24]): 2; Min effective dose (Canis familiaris [25]): 6.5; Blood pressure (Canis familiaris [26]): 13%
C[n+]1ccn(CC(O)c2ccccc2)c1.[Br-] (centres undefined)		22%	12%	50 µM	Activity (Canis familiaris [13]): Not recorded
C[n+]1ccn(C[C@H](O)c2ccc(NS(C)(=O)=O)cc2)c1.[Cl-]	0.3 µM	25%	58%	14 µM	
